{"data": "Measured values gathered from unrelated publications", "HDAC7": "Histone deacetylase 7 (HDAC7, Homo sapiens, UniProt Q8WUI4)", "CSNK1A1": "Casein kinase I isoform alpha (CSNK1A1, Homo sapiens, UniProt P48729)", "SLC22A12": "Solute carrier family 22 member 12 (SLC22A12, Homo sapiens, UniProt Q96S37)", "HDAC10": "Polyamine deacetylase HDAC10 (HDAC10, Homo sapiens, UniProt Q969S8)"}
{"SMILES": "COc1ccc(N(Cc2csc(-c3ccc(Br)cc3)n2)C(=O)CCCCCC(=O)NO)cc1", "target": "HDAC7", "observed": "enzyme activity", "action": "inhibitor", "IC50 [nM]": "> 10000"}
{"SMILES": "CC(C)NC(=O)COc1cccc(-c2nc(Nc3ccc4[nH]ncc4c3)c3ccccc3n2)c1", "target": "Solute carrier family 22 member 2 (SLC22A2, Homo sapiens, UniProt O15244)", "observed": "transporter uptake", "action": "inhibitor", "method": "radiometric", "cells": "HEK293", "IC50 [nM]": "> 1000"}
{"SMILES": "Cn1cc(-c2ccnc3ccccc23)c(-c2ccccn2)n1", "target": "CSNK1A1", "observed": "enzyme activity", "action": "inhibitor", "method": "ADP detection", "IC50 [nM]": 1500}
{"SMILES": "Fc1ccc(-c2nn3cc(F)ccc3c2-c2ccncc2)cc1", "target": "CSNK1A1", "observed": "enzyme activity", "action": "inhibitor", "method": "ADP detection", "IC50 [nM]": 2400}
{"SMILES": "CCc1oc2cc(F)c(F)cc2c1C(=O)c1cc(Br)c(O)c(Br)c1", "target": "SLC22A12", "observed": "transporter uptake", "action": "inhibitor", "method": "radiometric", "notes": "oocytes", "IC50 [nM]": 245}
{"SMILES": "O=C(O)CCc1nccc2c3ccccc3n(Cc3ccc(Br)c4ccccc34)c12", "target": "SLC22A12", "observed": "transporter uptake", "action": "inhibitor", "method": "radiometric", "IC50 [nM]": 13800}
{"SMILES": "Nc1ncnc2c1ncn2[C@@H]1O[C@H](CSCC[C@H](N)C(=O)O)[C@@H](O)[C@H]1O", "target": "Histone-lysine N-methyltransferase SETD2 (SETD2, Homo sapiens, UniProt Q9BYW2)", "observed": "enzyme activity", "action": "inhibitor", "IC50 [nM]": 2110}
{"SMILES": "O=C(NO)c1ccc(Cn2cnc3c(Nc4cccc([N+](=O)[O-])c4)ncnc32)cc1", "target": "HDAC7", "observed": "enzyme activity", "action": "inhibitor", "IC50 [nM]": 117}
{"SMILES": "CC(=O)N[C@@H](CC(C)C)C(=O)N[C@@H](CC(C)C)C(=O)N[C@H](C=O)CCCNC(=N)N", "target": "Kallikrein-1 (KLK1, Homo sapiens, UniProt P06870)", "observed": "enzyme activity", "action": "inhibitor", "IC50 [nM]": 3900}
{"SMILES": "CN(CCCCCCNC(=O)CNc1cccc2c1C(=O)N(C1CCC(=O)NC1=O)C2=O)Cc1cn(Cc2ccc(C(=O)NO)cc2)c2ccccc12 (centres unmarked)", "target": "HDAC10", "observed": "enzyme activity", "action": "inhibitor", "method": "fluorescence", "IC50 [nM]": 7}
{"SMILES": "c1ccc(-c2n[nH]cc2-c2ccncc2)nc1", "target": "CSNK1A1", "observed": "enzyme activity", "action": "inhibitor", "method": "ADP detection", "IC50 [nM]": 2900}
{"SMILES": "Cc1ccc(S(=O)(=O)NC(=O)c2cc3ccccc3n2Cc2ccc(C3CC3)c3ccccc23)cc1", "target": "SLC22A12", "observed": "transporter uptake", "action": "inhibitor", "method": "radiometric", "IC50 [nM]": 14000}
{"SMILES": "O=C(c1ccc(OCCN2CCCCC2)cc1)c1c(-c2ccc(O)cc2)sc2cc(O)ccc12", "target": "Angiotensin-converting enzyme (Mus musculus, UniProt P09470)", "observed": "enzyme activity", "action": "inhibitor", "IC50 [nM]": 88600}
{"SMILES": "O=C(CCCCc1ccc(CO)cc1)C(F)(F)F", "target": "85/88 kDa calcium-independent phospholipase A2 (PLA2G6, Homo sapiens, UniProt O60733)", "observed": "enzyme activity", "action": "inhibitor", "IC50 [nM]": 1100}
{"SMILES": "COc1ccc(N(Cc2nc(-c3ccc(F)cc3)cs2)C(=O)CCCCCC(=O)NO)cc1", "target": "HDAC7", "observed": "enzyme activity", "action": "inhibitor", "IC50 [nM]": "> 10000"}
{"SMILES": "CCCc1ccn2c(-c3ccncc3)c(-c3ccc(F)cc3)nc2c1", "target": "CSNK1A1", "observed": "enzyme activity", "action": "inhibitor", "method": "ADP detection", "IC50 [nM]": 970}
{"SMILES": "c1ccc(Cn2cc(-c3ccnc4ccccc34)c(-c3ccccn3)n2)cc1", "target": "CSNK1A1", "observed": "enzyme activity", "action": "inhibitor", "method": "ADP detection", "IC50 [nM]": 5900}
{"SMILES": "O=C(CNc1cccc2c1C(=O)N(C1CCC(=O)NC1=O)C2=O)NCCCCCCN1CCc2c(c3ccccc3n2Cc2ccc(C(=O)NO)cc2)C1 (centres unmarked)", "target": "HDAC10", "observed": "enzyme activity", "action": "inhibitor", "method": "fluorescence", "IC50 [nM]": 22}
{"SMILES": "NC(=O)c1nnn(Cc2cc(Cl)c(C(=O)c3ccc(Cl)cc3)c(Cl)c2)c1N", "target": "Cannabinoid receptor 2 (CNR2, Homo sapiens, UniProt P34972)", "observed": "cAMP", "action": "antagonist", "IC50 [nM]": 3780}
{"SMILES": "Oc1ccc2c(-c3ccncc3)c(-c3ccc(F)cc3)nn2c1", "target": "CSNK1A1", "observed": "enzyme activity", "action": "inhibitor", "method": "ADP detection", "IC50 [nM]": 1600}
